The source made the active and inactive calls. No rule for the calls is given here.
Columns and labels:
[1] = target: Cannabinoid receptor 2 (Homo sapiens) (UniProt P34972); assay: Agonist activity at human recombinant cannabinoid CB2 receptor expressed in CHO cells at 10 uM by [35S]GTPgammaS binding assay; assay type: functional, cell-based
Method in brief: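 Single-point screen for G-protein activation at hCB2 with [35S]GTPγS binding, ligand at 10 µM. Response given relative to the 10 nM HU-210 agonist response, in percent. Mean SEM of at least three experiments, each done in duplicate.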

[2] = target: Cannabinoid receptor 1 (Rattus norvegicus) (UniProt P20272); assay: Antagonist activity at rat cannabinoid CB1 receptor in Wistar rat cerebellar membranes at 10 uM by [35S]GTPgammaS binding assay; assay type: functional, cell membranes; details: Cerebellum, Membrane
Method in brief: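 Uses non-recombinant rat cerebellar membrane fractions as the CB1 source, with [35S]GTPγS binding. Ligand screened at 10 µM for its ability to antagonize the agonist response to 10 nM HU-210.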

[3] = target: Cannabinoid receptor 2 (Homo sapiens) (UniProt P34972); assay: Agonist activity at human recombinant cannabinoid CB2 receptor expressed in CHO cells by [35S]GTPgammaS binding assay relative to HU-210; assay type: functional, cell-based
Method in brief: (§1)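 hCB2 [35S]GTPγS binding concentration–response curves, run only for ligands giving over 50% relative activity at 10 µM. logEC50 and Emax come from nonlinear regression fitted to a sigmoidal concentration–response equation. Emax is given as percent of the 10 nM HU-210 response. Mean SEM of at least three experiments in duplicate.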

[4] = target: Cannabinoid receptor 2 (Homo sapiens) (UniProt P34972); assay: Agonist activity at human recombinant cannabinoid CB2 receptor expressed in CHO cells by [35S]GTPgammaS binding assay; assay type: functional, cell-based; method in brief: as §1
[5] = target: Cannabinoid receptor 1 (Rattus norvegicus) (UniProt P20272); assay: Antagonist activity at rat cannabinoid CB1 receptor in Wistar rat cerebellar membranes by [35S]GTPgammaS binding assay; assay type: functional, cell membranes; details: Cerebellum, Membrane
Method in brief: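 Non-recombinant rat cerebellar membrane fractions, [35S]GTPγS binding. Compounds screened at a single concentration for their ability to antagonise the response to 10 nM HU-210 agonist.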

Sequence of Cannabinoid receptor 1 (Rattus norvegicus) (P20272 whole entry): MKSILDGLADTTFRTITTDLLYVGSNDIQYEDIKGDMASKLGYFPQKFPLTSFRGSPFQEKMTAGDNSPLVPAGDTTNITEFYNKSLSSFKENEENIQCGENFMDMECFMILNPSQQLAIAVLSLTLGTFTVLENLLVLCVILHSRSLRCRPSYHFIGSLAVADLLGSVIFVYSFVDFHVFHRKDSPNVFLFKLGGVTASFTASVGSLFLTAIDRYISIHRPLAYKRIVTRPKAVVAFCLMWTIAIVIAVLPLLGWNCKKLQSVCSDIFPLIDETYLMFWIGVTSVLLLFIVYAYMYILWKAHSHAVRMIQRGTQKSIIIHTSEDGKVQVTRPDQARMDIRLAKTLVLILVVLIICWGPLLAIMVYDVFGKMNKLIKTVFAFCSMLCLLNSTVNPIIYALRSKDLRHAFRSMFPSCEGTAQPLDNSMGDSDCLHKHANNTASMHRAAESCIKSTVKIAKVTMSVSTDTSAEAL
Sequence of Cannabinoid receptor 2 (Homo sapiens) (P34972 whole entry): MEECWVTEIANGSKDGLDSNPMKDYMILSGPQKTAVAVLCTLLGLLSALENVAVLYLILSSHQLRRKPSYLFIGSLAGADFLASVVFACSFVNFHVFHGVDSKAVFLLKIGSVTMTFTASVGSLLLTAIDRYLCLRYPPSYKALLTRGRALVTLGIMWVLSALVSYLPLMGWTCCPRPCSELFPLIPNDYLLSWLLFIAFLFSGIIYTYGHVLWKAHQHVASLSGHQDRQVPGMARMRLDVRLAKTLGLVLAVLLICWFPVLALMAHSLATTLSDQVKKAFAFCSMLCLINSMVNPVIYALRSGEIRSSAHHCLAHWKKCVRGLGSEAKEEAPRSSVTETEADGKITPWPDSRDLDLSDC

SMILES | Activity [1] | Activity [2] | Emax [3] | pEC50 [4] | logEC50 [5]
c1ccc(Cc2ccccc2Nc2ccc3ccccc3n2)cc1 | 18% | inactive | – | – | –
CCCCCCNc1ccc2ccccc2n1 | 10% | inactive | – | – | –
CCOC(=O)c1ccc(Nc2ccc3ccccc3n2)cc1 | 3% | inactive | – | – | –
FC(F)(F)c1ccccc1Nc1nccc2ccccc12 | 43% | inactive | – | – | –
O=C(NCc1ccccc1)c1cc2ccccc2c(Nc2cccc(C(F)(F)F)c2)n1 | 0% | inactive | – | – | –
O=C(NC1CCCCC1)c1cc2ccccc2c(Nc2cccc(C(F)(F)F)c2)n1 | 13% | inactive | – | – | –
c1ccc2nc(NCC3CCCCC3)ccc2c1 | 44% | inactive | – | – | –
c1ccc(Oc2nccc3ccccc23)cc1 | 31% | inactive | – | – | –
COc1cccc(Nc2ccc3ccccc3n2)c1 | 50% | inactive | 61% | 5.6 | –
c1ccc(Nc2nccc3ccccc23)cc1 | 7% | inactive | – | – | –
c1ccc(Sc2cnc3ccccc3c2)cc1 | 13% | inactive | – | – | –
COc1ccccc1NC(=O)c1cnc(Nc2cccc(C(F)(F)F)c2)c2ccccc12 | 1% | inactive | – | – | –
c1ccc2nc(NC3CCCC3)ccc2c1 | 22% | inactive | – | – | –
c1ccc(Oc2cnc3ccccc3c2)cc1 | 17% | inactive | – | – | –
c1ccc(Nc2cnc3ccccc3n2)cc1 | 30% | inactive | – | – | –
c1ccc(Nc2ncnc3ccccc23)cc1 | 10% | inactive | – | – | –
FC(F)(F)c1ccccc1Nc1ccc2ccccc2n1 | 63% | inactive | 103% | 5.2 | –
Brc1cccc(Nc2ccc3ccccc3n2)c1 | 64% | inactive | 69% | 5.7 | –
c1ccc(Sc2ccc3ccccc3n2)cc1 | 47% | inactive | 61% | 5.4 | –
Clc1ccccc1Nc1ccc2ccccc2n1 | 56% | inactive | 91% | 5.2 | –
O=C(NCc1ccccc1)c1cnc(Nc2cccc(C(F)(F)F)c2)c2ccccc12 | 21% | inactive | – | – | –
Clc1cccc(Nc2ccc3ccccc3n2)c1 | 58% | inactive | 70% | 5.6 | –
FC(F)(F)c1cccc(Nc2ncnc3ccccc23)c1 | 68% | inactive | 79% | 5.6 | –
COc1ccccc1Nc1ccc2ccccc2n1 | 69% | inactive | 102% | 5.3 | –
COc1ccc(Nc2ccc3ccccc3n2)cc1 | 49% | inactive | 51% | 5.7 | –
Clc1ccc(Nc2ccc3ccccc3n2)cc1 | 75% | inactive | 80% | 5.7 | –

SMILES | Activity [1] | Activity [2] | Emax [3] | pEC50 [4] | logEC50 [5]
COc1cc(C(F)(F)F)ccc1Nc1ccc2ccccc2n1 | 33% | inactive | – | – | –
OCCc1ccc(Nc2ccc3ccccc3n2)cc1 | 20% | inactive | – | – | –
c1ccc(CNc2ccc3ccccc3n2)cc1 | 20% | inactive | – | – | –
O=C(c1cnc(Nc2cccc(C(F)(F)F)c2)c2ccccc12)N1CCOCC1 | 76% | – | 75% | 7.8 | 5
c1ccc2nc(N3CCCCC3)ccc2c1 | 10% | inactive | – | – | –
O=C(NCC1CCCCC1)c1cnc(Nc2cccc(C(F)(F)F)c2)c2ccccc12 | 58% | inactive | 67% | 5.8 | –
Oc1ccc(Nc2ccc3ccccc3n2)cc1 | 8% | inactive | – | – | –
c1ccc(Sc2nccc3ccccc23)cc1 | 33% | inactive | – | – | –
c1ccc(Nc2ccc3ccccc3n2)cc1 | 39% | inactive | – | – | –
FC(F)(F)c1cccc(Nc2ncc3ccccc3n2)c1 | 53% | inactive | 67% | 5.5 | –
FC(F)(F)c1cccc(Nc2ccnc3ccccc23)c1 | 50% | inactive | 58% | 5.5 | –
O=C(NCC1CCCCC1)c1cc2ccccc2c(Nc2cccc(C(F)(F)F)c2)n1 | -2% | inactive | – | – | –
c1ccc2nc(NC3CCCCC3)ccc2c1 | 57% | inactive | 88% | 5.2 | –
c1ccc2nc(N3CCOCC3)ccc2c1 | 7% | inactive | – | – | –
COC(=O)c1cc2ccccc2c(Nc2cccc(C(F)(F)F)c2)n1 | 4% | inactive | – | – | –
N#Cc1cccc(Nc2ccc3ccccc3n2)c1 | 25% | inactive | – | – | –
FC(F)(F)c1cccc(Nc2cnc3ccccc3n2)c1 | 52% | inactive | 69% | 5.4 | –
c1ccc(Nc2ccnc3ccccc23)cc1 | 9% | inactive | – | – | –
FC(F)(F)c1cccc(Nc2ccc3ccccc3n2)c1 | 64% | inactive | 65% | 5.9 | –
O=C(NC1CCCCC1)c1cnc(Nc2cccc(C(F)(F)F)c2)c2ccccc12 | 54% | inactive | 73% | 5.7 | –
CN(C)c1ccc(Nc2ccc3ccccc3n2)cc1 | 20% | inactive | – | – | –
FC(F)(F)c1ccc(Nc2nccc3ccccc23)cc1 | 25% | inactive | – | – | –
FC(F)(F)c1ccc(Nc2ccc3ccccc3n2)cc1 | 48% | inactive | – | – | –
FC(F)(F)c1cccc(Nc2nccc3ccccc23)c1 | 102% | inactive | 124% | 5.8 | –
c1ccc(Nc2ncc3ccccc3n2)cc1 | 38% | inactive | – | – | –

Source: ChEMBL document CHEMBL1641511, “Microwave-assisted synthesis of quinoline, isoquinoline, quinoxaline and quinazoline derivatives as CB2 receptor agonists” (Bioorg Med Chem, 2011)
